This is an account of results in ChEMBL document CHEMBL4513216, “Probing the Open Global Health Chemical Diversity Library for Multistage-Active Starting Points for Next-Generation Antimalarials” (ACS Infect Dis, 2020).

The nature of this data set: Toxicity liver stage against HepG2, at 10uM. In kind it is cell-based. Also on record: test concentration 10 uM, cell line HepG2-A16-CD81EGFP. As to conditions: human, HepG2-A16-CD81EGFP cells; read-out: INHIBITION
Summed up:
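Uninfected HepG2-A16-CD81EGFP cells, 3 × 10^3 per well, 1536-well, plated on prespotted compound at 10 μM final, parasite-free screening media added to match infected plates; puromycin 10 μM positive, DMSO 0.5% negative; run in parallel with 48 h PbLuc assay at 37 °C, 5% CO2; viability by CellTiter-Glo luminescence, normalized to controls.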
As to `F[C@@H]1CN(CC2CCCCC2)C[C@@H]1OCc1nc2ccccc2o1`, the cytotoxicity at 10 µM worked out at 1.9%. As for `O=C(c1nc(Cc2c[nH]c3ccccc23)no1)N1CCOCC1`, the cytotoxicity at 10 µM came out at 11.1%. Regarding `C[C@@H](O)CNC(=O)c1nc(CC(=O)Nc2cccc(C(F)(F)F)c2)no1`, the cytotoxicity at 10 µM was 8.35%. `CC1=Nc2c(c(=O)[nH]n2C(C)C)C(c2ccsc2)S1` (centres undefined): the cytotoxicity at 10 µM is -2.92%. Regarding `Cn1c(CN2CCOCC2)cc(=O)c(O)c1CN1CCCCC1`, the cytotoxicity at 10 µM is -3.15%. With `Cc1noc(C)c1C(=O)Nc1ccc2ncn(CC(C)C)c(=O)c2c1` the figure was 8.75%. With `O=C(Cc1ccc(F)cc1)NCC(O)(c1cccs1)C1CC1` (centres undefined) the figure was -39.3%.

As to `COc1cc(C(=O)NCCc2ccc(OC)c(OC)c2)on1`, the cytotoxicity at 10 µM is 1.84%. On to `O=C(c1cscn1)N1CCC2(CCN(S(=O)(=O)c3ccccc3)C2)C1` (centres undefined), for which the cytotoxicity at 10 µM was 11%. With `O=C([C@@H]1CCO[C@@H]2CCN(Cc3ccco3)C[C@H]21)N1CCCCO1`, the cytotoxicity at 10 µM was 9.76%. For `Cc1n[nH]/c(=N\C(=O)c2c3c(nc4onc(C)c24)CCC3)s1`, the cytotoxicity at 10 µM was -1.88%. On to `COC(=O)Cn1cccc(S(=O)(=O)N2CCC(C)CC2)c1=O`, for which the cytotoxicity at 10 µM was -2.85%.

As for `CC(C)(C)C(=O)Cn1nc(-c2ccccc2F)ccc1=O`, the cytotoxicity at 10 µM was -8.46%.

In the case of `O=C(NCCCN1CCOCC1)c1cccc(OCc2ccccc2)c1`, the cytotoxicity at 10 µM was -4.87%.

In the case of `COc1ccc(N2CCN(C(=O)C(C)n3cc(Br)cn3)CC2)cc1` (centres undefined), the cytotoxicity at 10 µM worked out at 11.4%. The figure for `COCCNc1cc(C)nn2cnnc12` is -1.63%; for `Cn1c(=O)oc2cc(S(=O)(=O)N3CCCCC3)c(Cl)cc21` it is 19%.

Consider `CCn1ncc(CN(C)C(=O)c2ccn(C)n2)c1C`, for which the cytotoxicity at 10 µM is 6.5%. The figure for `COc1cc(C2SCC(=O)Nc3[nH]ncc32)cc2c1OCO2` (centres undefined) is 5.28%; for `CCNC(=O)c1nnc2ccc(N3CCOCC3)cc2n1` it is 3.56%; for `O=C(CC1CC1)N1C[C@@H](O)[C@H](N2CCN(c3ccccc3)CC2)C1` it is -0.38%.

As for `CC(C)(C)c1cc(C(=O)N2CCC(c3cnccn3)CC2)[nH]n1`, the cytotoxicity at 10 µM came to 0.775%. The figure for `O=C(CC1CCCC1)N1CCCC1c1ccc(CN2CCOCC2)cn1` (centres undefined) is 1.37%. The figure for `O=C1Nc2ccccc2CNC12CCN(CC1CCCC1)CC2` is 6.39%; for `CC(C)CNC(=O)c1cc(C2CC2)nc2c1c(C1CCCN1)nn2C` (centres undefined) it is 15.9%.

For the molecule `O=C(N1CCCCC1)N1CCN(c2ccc(Cl)nn2)C(=O)C1`, the cytotoxicity at 10 µM came out at 8.24%. Regarding `O=S(=O)(N1CCCCC1)N1CCCN(CC2CCCO2)CC1` (centres undefined), the cytotoxicity at 10 µM was -3.94%.

`CN(Cc1ccccc1F)C(=O)COC(=O)c1cc(Cl)c[nH]1`: the cytotoxicity at 10 µM is 12.4%. The figure for `CC(=O)c1c(C)cc(C)c(CS(=O)(=O)c2nccn2C)c1C` is -4.28%. With `CCc1nnc2n1CCN(C(=O)CCOc1ccc(C)cc1C)C2` the figure was 2.93%.

With `FC(F)(F)C1CCCn2c(CNCc3cccs3)nnc21` (centres undefined), the cytotoxicity at 10 µM was 3.79%.

For the molecule `Cc1n[nH]c(C)c1NC(=O)CN1CCCC1Cn1cncn1` (centres undefined), the cytotoxicity at 10 µM was found to be 15.5%. For `COc1cccc(CNCCc2cc(F)cc3c2OCOC3)c1OC`, the cytotoxicity at 10 µM is 4.32%. As for `COc1cccc(CNCCNS(=O)(=O)Cc2ccccc2)c1`, the cytotoxicity at 10 µM turned out to be 13.4%. Take `O=C(Nc1cccnc1-n1cccn1)N1CCCC(N2CCCC2)C1` (centres undefined): the cytotoxicity at 10 µM is 8.53%. With `COc1ccc(C)c2c1N(C(=O)c1ccc3nnc(C)n3c1)CCC2` the figure was 2.84%. On to `CCOc1ccc(NC(=O)N2CCC(n3cncn3)CC2)cc1Cl`, for which the cytotoxicity at 10 µM is -7.22%.

For `Cc1cnn(CCCNCc2csc(COc3ccccc3)n2)c1`, the cytotoxicity at 10 µM is 5.34%. With `CS(=O)(=O)c1cc(S(N)(=O)=O)ccc1NCC1CCCO1` (centres undefined) the figure was 6.26%; with `CN(Cc1ccco1)Cc1ccccc1CNC(=O)c1ccc[nH]1`, -4.11%; with `CCc1ncc2c(n1)CN(Cc1nnc(C)o1)CC2`, -12.1%.

On to `COc1ncnc2c1CCN(CC1CCOC1)CC2` (centres undefined), for which the cytotoxicity at 10 µM was -68.9%. Regarding `Cn1ccc(-c2cc(C(=O)N3CCOCC3)c3ccccn23)n1`, the cytotoxicity at 10 µM is 7.9%.

For the molecule `COCCNC(=O)[C@H]1C[C@@H]2CCN(Cc3ccoc3)C[C@H]2O1`, the cytotoxicity at 10 µM is 2.31%. The figure for `CCCn1cc(-c2cc(C(=O)N(C)C)c3ccc(OC)cc3n2)cn1` is 6.22%; for `COCCN1CCC(CN(CC2CCCO2)C(=O)C2CCOCC2)CC1` (centres undefined) it is -0.401%. With `Nc1cc(C(=O)N2CCOC(Cc3cccc(C(F)(F)F)c3)C2)ccn1` (centres undefined) the figure was -1.97%.

For `Cc1cc(CN(C)c2nc(-c3ccco3)nc3c2CCN(C)CC3)on1`, the cytotoxicity at 10 µM came out at 9.34%. As to `Cc1c[nH]c(CN(C)C(=O)[C@@]23CNC[C@@H]2CN(c2ncccn2)C3)n1`, the cytotoxicity at 10 µM was -2.4%. Consider `O=C1CC(c2ncc(-c3ccc4c(c3)OCCO4)[nH]2)CN1C1CC1` (centres undefined), for which the cytotoxicity at 10 µM is -4.62%. In the case of `Cc1cnc(C)c(N2CCN(CCCc3[nH]nc(C)c3C)CC2)n1`, the cytotoxicity at 10 µM is -10%. Turning to `O=C(O)c1ccnc(-c2ccnc(N3CCC(F)(F)CC3)n2)c1`, the cytotoxicity at 10 µM is -12.3%. As to `NCCN1C(=O)CC[C@H]2CN(Cc3ccc4occc4c3)CC[C@H]21`, the cytotoxicity at 10 µM is -1.14%. `CC(=O)NCCn1ccnc1-c1cccc(C(C)N(C)C)c1` (centres undefined): the cytotoxicity at 10 µM was 2.4%.

For the molecule `Cc1cc(C(=O)N2C[C@@H](CN3CCOCC3)C[C@H](CO)C2)nc(C)n1`, the cytotoxicity at 10 µM was 3.63%. The figure for `O=C(NCc1ccccc1-n1cccn1)C1CC2(CCNCC2)CN1` (centres undefined) is -0.413%.

Take `CCCc1nc(CN(CC)C(=O)c2ccc(OC)c(OC)c2)no1`: the cytotoxicity at 10 µM is -6.93%. With `COc1ccccc1OCCCN1CC=C(c2cnn(C)c2)CC1` the figure was 8.32%; with `CCCN(Cc1nccn1C)C(=O)c1cc(C(C)C)on1`, 4.24%. `CCn1cncc1CNC(=O)c1ccc(C2CCCN2C(=O)COC)s1` (centres undefined): the cytotoxicity at 10 µM came to 6.48%. With `CCc1cc(N2CCC(NCCc3nc(C)c(C)s3)CC2)nc(C)n1` the figure was 0.902%. As for `CC(C)(C)NC(=O)c1ccccc1NC(=O)c1ccncc1`, the cytotoxicity at 10 µM was -10.3%. The figure for `O=C(O)C(c1ccc2c(c1)OCCO2)N1CCC(N2CCOCC2)CC1` (centres undefined) is -0.809%; for `O=C(c1cc(=O)[nH]c(=O)[nH]1)N1CCCCC1c1ccc(F)cc1` (centres undefined) it is -10.2%; for `CC(C)c1nc(C2CCCN(C(=O)c3ccc(N(C)C)nn3)C2)no1` (centres undefined) it is -9.71%.

As for `CCN(CC)c1ccc(C(=O)N2CCC(c3nc(C)no3)CC2)cn1`, the cytotoxicity at 10 µM was -7.42%. As to `CN(CC(=O)N1CCCC1)C(=O)Cc1csc(-c2ncccn2)n1`, the cytotoxicity at 10 µM is -9.51%.

For the molecule `O=C(NCc1ccc(-c2ccn[nH]2)cc1)N1CCC(N2CCCC2)C1` (centres undefined), the cytotoxicity at 10 µM is -8.35%. Take `Cc1cccc(-c2ccc(C(=O)NCC(C)(C)C(N)=O)c(=O)[nH]2)c1`: the cytotoxicity at 10 µM is -10.5%.

For the molecule `CNC(=O)C1CCC(NC(=O)N(C)Cc2c(C)noc2C)CC1` (centres undefined), the cytotoxicity at 10 µM is -13.7%. Take `O=C(Nc1cn[nH]c1)c1ccc(O)nc1`: the cytotoxicity at 10 µM is -1.09%. The figure for `CC(C)c1nc(C2CCCN2CC(=O)N2CCNC2=O)no1` (centres undefined) is -8.96%.

In the case of `CC(NC(=O)NCCn1ccnc1)c1ccc2c(c1)NC(=O)CO2` (centres undefined), the cytotoxicity at 10 µM is -7.36%. In the case of `COc1ccc2cc(C(=O)N3CCCCC3CC(N)=O)[nH]c2c1` (centres undefined), the cytotoxicity at 10 µM is -12.3%.

As to `O=C(NCCNC(=O)c1scnc1Cl)c1ccccc1`, the cytotoxicity at 10 µM stood at 8.45%. As for `CCc1n[nH]c(C2CN(Cc3nccn3CC)CCO2)n1` (centres undefined), the cytotoxicity at 10 µM was -1.85%. In the case of `CC(C)c1nccn1C1CCCN(C(=O)c2ccc3[nH]nnc3c2)C1` (centres undefined), the cytotoxicity at 10 µM worked out at 1.9%. The figure for `O=C1CCCCN1c1cccc(CNC2CCCC2)c1` is 6.86%. Consider `Cc1noc([C@@H]2C[C@H]3OCC[C@H]3N(CC3CCCC3)C2)n1`, for which the cytotoxicity at 10 µM is -77.5%. With `CN(Cc1cn2c(n1)CN(C(=O)CC1CC1)CC2)Cc1ccco1` the figure was -2.21%; with `CN(C)C[C@H]1OC[C@@H]2CCN(C(=O)c3ccc[nH]3)C[C@@H]21`, 5.41%; with `CC(=O)N1CC(=O)N(c2cnn(C)c2)CC12CCN(CC1CC1)C2` (centres undefined), -2.58%. With `CNC(=O)[C@H]1C[C@@H]2CN(S(=O)(=O)c3ccccc3)C[C@@H]2N1C` the figure was -5.27%; with `O=C(c1cccc(Cl)c1)N1CC[C@H]2[C@H]1CCN2CC1CCOCC1`, -0.696%; with `O=C(NC1CC1)[C@@H]1C[C@@H]2CCN(Cc3ccccc3)C[C@H]2O1`, -68%.

As to `O=C(c1ccncc1F)N1CCc2onc(COc3cccnc3)c2C1`, the cytotoxicity at 10 µM was -70.6%. With `CN1CCn2c(-c3ccccc3)cnc2C12CCN(CC1CC1)CC2` the figure was 5.35%; with `COc1ccc(CN2CCc3c(CNC(=O)CC#N)nn(C)c3C2)cc1`, 9.67%; with `CC(=O)N1[C@H](CN(C)C)C[C@@H]2CN(C(=O)c3cccc(F)c3)CC[C@@H]21`, 5.85%. The figure for `COCCN1CCOCC12CCN(C(=O)c1cccnc1)CC2` is -73.1%.

For the molecule `COCC1CN(Cc2ccncc2)Cc2nn(CC3CC3)cc21` (centres undefined), the cytotoxicity at 10 µM is -73.7%. The figure for `CS(=O)(=O)NCc1cnc2n1CCN(Cc1ccsc1)CC2` is -7.96%; for `O=C(C1CN(CC2CCOCC2)CC12CCOCC2)N1CCCC1` (centres undefined) it is 6.65%. Turning to `c1ccc(CNc2ncc(CN3CC[C@@H]4CC[C@H](C3)N4)cn2)cc1`, the cytotoxicity at 10 µM was -3.8%.
